Our source for the IC50 values is ChEMBL document CHEMBL1145797, “Synthesis and antitumor activity of novel O-carbamoylmethyloxime derivatives of radicicol” (J Med Chem, 2003).

One test deals with 3Y1 cell line. Description: Concentration to inhibit growth of normal rat fibroblast cells (3Y1-B cells) after 72 h exposure. It is filed as functional, cell-based. Particulars: 3Y1, 72 h. The essentials:
(§1)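 Cells precultured 24 h in DMEM with 10% fetal calf serum, then exposed to drug for 72 h. Viability read by MTT assay. IC50 taken as concentration giving 50% growth inhibition relative to control cultures.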

The nature of test [1]: Concentration to inhibit growth of normal rat K-ras-transformed cells (KNRK 5.2 cells) after 72 hr exposure. It is filed as functional. In outline:
as §1

The test system of another test is NRK. Description: Concentration to inhibit growth of normal rat kidney epithelial cells (NRK cells) after 72 hr exposure. It is filed as functional, cell-based. In outline: as §1
Test [2] is described as follows: Concentration to inhibit growth of v-src-transformed cells (SR-3Y1 cells) after 72 h exposure. It is filed as functional. Particulars: Rattus norvegicus, SR3Y1, 72 h. The essentials: as §1
For test [3], the target named is Proto-oncogene tyrosine-protein kinase Src (Rattus norvegicus, UniProt Q9WUD9). The experiment in a line: Inhibition of v-Src tyrosine kinase autophosphorylation in SR3Y1 cells after 15 hr exposure. It is filed as cell-based. The essentials:
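SR-3Y1 cells exposed to drug 15 h, lysed on ice 20 min in Tris pH 7.5 RIPA-type buffer with protease inhibitors and 1 mM vanadate. Equal-protein lysates run on SDS-PAGE, blotted with anti-phosphotyrosine antibody, HRP secondary, ECL detection. IC50 = concentration halving tyrosine phosphorylation.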

The structures appear in SMILES notation.

Regarding `C[C@@H]1C[C@H]2O[C@@H]2\C=C/C=C/C(=N\OCC(=O)Nc2cccnc2)Cc2c(Cl)c(O)cc(O)c2C(=O)O1`, the IC50 in the test with 3Y1 cell line came to 200 nM; in test [1] it was 120 nM; with NRK, 240 nM; in test [2] it was 51 nM; in test [3] it was 54 nM.
In the same order, the values of `COc1ccc(NC(=O)CO\N=C2/C=C/C=C\[C@H]3O[C@@H]3C[C@@H](C)OC(=O)c3c(O)cc(O)c(Cl)c3C2)cc1` are 100 nM, 81 nM, 260 nM, 58 nM and 390 nM.
In the same order, the values of `C[C@@H]1C[C@H]2O[C@@H]2\C=C/C=C/C(=N\OCC(=O)NCC2CCCCC2)Cc2c(Cl)c(O)cc(O)c2C(=O)O1` are 180 nM, 140 nM, 210 nM, 20 nM and 17 nM.
The matching figures for `C[C@@H]1C[C@H]2O[C@@H]2\C=C/C=C/C(=N\OCC(=O)Nc2ccccc2)Cc2c(Cl)c(O)cc(O)c2C(=O)O1`: 620 nM, 290 nM, 320 nM, 120 nM and 43 nM.
For `C[C@@H]1C[C@H]2O[C@@H]2\C=C/C=C/C(=N\OCC(=O)N(CCO)CCO)Cc2c(Cl)c(O)cc(O)c2C(=O)O1`, the IC50 in the test with 3Y1 cell line is over 3000 nM; in test [1], 2900 nM; in the test on NRK, over 3000 nM; in test [2], 1100 nM; in test [3] it was over 1000 nM.
As to `COC(=O)CNC(=O)CO\N=C1/C=C/C=C\[C@H]2O[C@@H]2C[C@@H](C)OC(=O)c2c(O)cc(O)c(Cl)c2C1`, the IC50 in the test on 3Y1 cell line is 790 nM; in test [1], 570 nM; in the test with NRK, 700 nM; in test [2] it was 240 nM; in test [3], 360 nM.
Consider `C[C@@H]1C[C@H]2O[C@@H]2\C=C/C=C/C(=N\OCC(=O)N2CCC(C(N)=O)CC2)Cc2c(Cl)c(O)cc(O)c2C(=O)O1`, for which the IC50 (in the test on 3Y1 cell line; in test [1]; in the test on NRK; in test [2]) was over 3000 nM throughout.
On to `C[C@@H]1C[C@H]2O[C@@H]2\C=C/C=C/C(=N\OCC(=O)NC2CCCCC2)Cc2c(Cl)c(O)cc(O)c2C(=O)O1`, for which the IC50 in the test on 3Y1 cell line was 67 nM; in test [1], 73 nM; in the test on NRK it was 190 nM; in test [2], 5.7 nM; in test [3], 210 nM.
In the same order, the values of `C[C@@H]1C[C@H]2O[C@@H]2\C=C/C=C/C(=N\OCC(=O)NCCc2cccn2C)Cc2c(Cl)c(O)cc(O)c2C(=O)O1` are 600 nM, 380 nM, 1200 nM, 84 nM and over 1000 nM.
Take `CCN(CC)CCNC(=O)CO\N=C1/C=C/C=C\[C@H]2O[C@@H]2C[C@@H](C)OC(=O)c2c(O)cc(O)c(Cl)c2C1`: the IC50 in the test with 3Y1 cell line was over 3000 nM; in test [1], over 3000 nM; with NRK, over 3000 nM; in test [2], 2300 nM; in test [3], over 1000 nM.
`C[C@@H]1C[C@H]2O[C@@H]2\C=C/C=C/C(=N\OCC(=O)N2CCN(C)CC2)Cc2c(Cl)c(O)cc(O)c2C(=O)O1`: the IC50 in the test with 3Y1 cell line was 1000 nM; in test [1] it was 1500 nM; in the test with NRK, 1200 nM; in test [2], 470 nM.
The matching figures for `C[C@@H]1C[C@H]2O[C@@H]2\C=C/C=C/C(=N\OCC(=O)N2CCC(N3CCCCC3)CC2)Cc2c(Cl)c(O)cc(O)c2C(=O)O1`: over 3000 nM, over 3000 nM, 3000 nM and over 3000 nM.
As to `C[C@@H]1C[C@H]2O[C@@H]2\C=C/C=C/C(=N\OCC(=O)N2CCC(O)CC2)Cc2c(Cl)c(O)cc(O)c2C(=O)O1`, the IC50 (in the test on 3Y1 cell line; in test [1]; in the test with NRK; in test [2]) was over 3000 nM each time.

The term IC50 denotes the concentration needed to halve the response being measured.
